Assay [1] is described as follows: Inhibition of Trypanosoma cruzi carbonic anhydrase preincubated for 15 mins to 6 hrs by CO2 hydration stopped-flow assay. The gist of the method:
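Recombinant TcCA prepared in-house. Stopped-flow CO2 hydration assay with 0.2 mM phenol red read at 557 nm, in 20 mM HEPES pH 7.5 with 20 mM Na2SO4, at 20 °C. CO2 1.7–17 mM. Initial rates taken over 10–100 s and uncatalyzed rates subtracted. Inhibitor diluted down to 0.01 nM and preincubated with enzyme 15 min at room temperature or 6 h at 4 °C. KI by nonlinear least squares, mean of ≥3 determinations.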

The subject of a further assay is Trypanosoma cruzi. The experiment in a line: Antitrypanosomal activity against Trypanosoma cruzi epimastigotes at 64 to 256 uM by ELISA. Type of assay: functional, organism-based. The gist of the method:
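Resazurin viability assay on log-phase T. cruzi epimastigotes (strains DM28 and Y). Cultures seeded 24 h at 28 °C, plated and incubated a further 48 h at 28 °C. Resazurin added, incubation 1–6 h, then dual-wavelength absorbance at 490 and 595 nm with background subtracted. Compounds tested at 256, 128 and 64 μM. Benznidazole as reference. Three experiments, each in triplicate.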
In general terms: In an ELISA, binding on a coated surface is turned into a signal by an enzyme label.

A further assay concerns the target Carbonic anhydrase 2 (Homo sapiens, UniProt P00918). Put plainly: Inhibition of human carbonic anhydrase 2 preincubated for 15 mins to 6 hrs by CO2 hydration stopped-flow assay.
In a further assay the target is Carbonic anhydrase 1 (Homo sapiens, UniProt P00915). The experiment in a line: Inhibition of human carbonic anhydrase 1 preincubated for 15 mins to 6 hrs by CO2 hydration stopped-flow assay.

The source made the active and inactive calls. The calls are words filed in the database; no cut-off is given here.

Carbonic anhydrase 1, sequence (P00915 whole entry): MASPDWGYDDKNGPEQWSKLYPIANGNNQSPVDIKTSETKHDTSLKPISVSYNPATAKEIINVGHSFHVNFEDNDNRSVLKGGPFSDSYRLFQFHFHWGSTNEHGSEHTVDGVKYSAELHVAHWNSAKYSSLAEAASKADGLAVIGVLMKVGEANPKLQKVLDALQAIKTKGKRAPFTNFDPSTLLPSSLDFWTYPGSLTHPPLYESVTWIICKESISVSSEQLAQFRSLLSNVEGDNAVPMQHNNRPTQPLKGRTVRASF

On to `NS(=O)(=O)c1nnc(NC(=O)Cc2ccccc2Br)s1`, for which the Ki (in general, the equilibrium dissociation constant of an inhibitor or competing ligand from its target) in assay [1] was 0.83 nM. On to `NS(=O)(=O)c1ccc(NC(=O)Cc2ccc(Cl)cc2)c(F)c1`, for which the result in the assay with Trypanosoma cruzi was inactive. Besides, the Ki in assay [1] worked out at 1.2 nM. In turn, `COc1ccc(CC(=O)Nc2ccc(S(N)(=O)=O)cc2Cl)cc1` displayed a Ki in assay [1] of 7.9 nM. Same read-out and setting: under `NS(=O)(=O)c1ccc(CCNC(=O)Cc2ccc(F)cc2)cc1` stands 9.1 nM. The same measure, in the same setting: under `CC(=O)Nc1nnc(S(N)(=O)=O)s1` [ACETAZOLAMIDE] stands […]; under `COc1ccc(CC(=O)Nc2ccc(S(N)(=O)=O)cc2)cc1`, 8 nM. The same measure, in the same setting: under `COc1ccc(CC(=O)Nc2ccc(S(N)(=O)=O)cc2Br)cc1` stands 7.2 nM.

As for `NS(=O)(=O)c1ccc(CCNC(=O)Cc2ccccc2Br)cc1`, the outcome with Trypanosoma cruzi was inactive. The Ki in assay [1] stood at 3.3 nM. In assay [1], `NS(=O)(=O)c1ccc(CNC(=O)Cc2ccccc2Br)cc1` yielded a Ki of 9 nM. In the case of `NS(=O)(=O)c1ccc(NC(=O)Cc2ccccc2Br)c(F)c1`, the outcome with Trypanosoma cruzi was inactive. In assay [1], this compound came in with a Ki of 1.6 nM. Turning to `NS(=O)(=O)c1ccc(CCNC(=O)Cc2ccc(Cl)cc2)cc1`, the Ki in assay [1] was 11.8 nM; at Carbonic anhydrase 2, 6.4 nM; at Carbonic anhydrase 1, 9.7 nM.

Compound `NS(=O)(=O)c1ccc(CNC(=O)Cc2ccc(F)cc2)cc1` showed a Ki in assay [1] of 3.7 nM.

In assay [1], `NS(=O)(=O)c1ccc(NC(=O)Cc2ccccc2Br)c(Cl)c1` registered a Ki of 7.8 nM.

Compound `NS(=O)(=O)c1ccc(NC(=O)Cc2ccc(Cl)cc2)cc1` yielded a Ki in assay [1] of 2.7 nM. As for `COc1ccc(CC(=O)Nc2nnc(S(N)(=O)=O)s2)cc1`, the result in the assay with Trypanosoma cruzi was inactive. Also, in assay [1], the affinity corresponds to a Ki of 0.51 nM. As for `COc1ccc(CC(=O)NCCc2ccc(S(N)(=O)=O)cc2)cc1`, the Ki in assay [1] was found to be 7.5 nM; on Carbonic anhydrase 2 it was 0.81 nM; on Carbonic anhydrase 1 it was 3.7 nM. Take `NS(=O)(=O)c1ccc(CNC(=O)Cc2ccc(Cl)cc2)cc1`: the Ki in assay [1] was 12.5 nM. The same measure, in the same setting: under `NS(=O)(=O)c1nnc(NC(=O)Cc2ccc(F)cc2)s1` stands 7.6 nM; under `NS(=O)(=O)c1ccc(NC(=O)Cc2ccc(F)cc2)cc1`, 8.5 nM.

Compound `NS(=O)(=O)c1ccc(NC(=O)Cc2ccccc2Br)c(Br)c1` had a Ki in assay [1] of 10.9 nM.

Take `NS(=O)(=O)c1ccc(NC(=O)Cc2ccc(F)cc2)c(F)c1`: in assay [1], the affinity corresponds to a Ki of 8.3 nM. Still for that read-out and setting: under `NS(=O)(=O)c1ccc(NC(=O)Cc2ccc(Cl)cc2)c(Br)c1` stands 7.1 nM. On the same count and under the same terms, under `NS(=O)(=O)c1ccc(NC(=O)Cc2ccc(F)cc2)c(Cl)c1` stands 7 nM. Take `COc1ccc(CC(=O)NCc2ccc(S(N)(=O)=O)cc2)cc1`: the Ki in assay [1] came out at 7.4 nM. With `NS(=O)(=O)c1nnc(NC(=O)Cc2ccc(Cl)cc2)s1`, the result in the assay on Trypanosoma cruzi was inactive. Also, in assay [1], affinity was put at a Ki of 0.95 nM. In assay [1], `NS(=O)(=O)c1ccc(NC(=O)Cc2ccc(Cl)cc2)c(Cl)c1` registered a Ki of 7.7 nM. Still for that read-out and setting: under `NS(=O)(=O)c1ccc(NC(=O)Cc2ccccc2Br)cc1` stands 8.9 nM; under `COc1ccc(CC(=O)Nc2ccc(S(N)(=O)=O)cc2F)cc1`, 4.1 nM. Still for that read-out and setting: under `NS(=O)(=O)c1ccc(NC(=O)Cc2ccc(F)cc2)c(Br)c1` stands 9 nM.

The values are drawn from ChEMBL document CHEMBL2401702, “A class of sulfonamides with strong inhibitory action against the α-carbonic anhydrase from Trypanosoma cruzi” (J Med Chem, 2013).
